From PubChem
Most compounds without a hit are left out; they make up all but 4.2% or so of the library.
CTSL1 counter: cathepsin L1 inhibition, PFM18AAP counter-screen | recombinant F. hepatica cathepsin L1, Z-Leu-Arg-MCA fluorescence | inhibition, % at 5.96 µM | 0.49% of 300,000 active;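 active = inhibition above the mean of all tested compounds plus 3 SD, set per screening campaign, cut at about 17% in these data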;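 note: 0% = plate median of test compound wells and 100% = 1 µM Z-Phe-Ala-diazomethylketone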
AHR act: activators of human aryl hydrocarbon receptor | 2.5% of 320,000 active | activation, % at 5 µM | AID 2796 | AHR-responsive luciferase reporter cells, luminescence; in the data active = activation above about 47%;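 note: 0% = vehicle wells and 100% = reference agonist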
FXN GAA850 act: frataxin GAA850 promoter activation. HEK293 lucGAA850 FXN promoter luciferase reporter, 24 h; percent of 10 µM SAHA response. activation, % at 6 µM. 0.56% of 360,000 active. AID 540364;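 active = activation above the average of all compounds screened plus 3 SD, cutoff fixed separately per campaign, cut at about 7.5% in these data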;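 note: 0% = DMSO wells and 100% = 10 µM SAHA wells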
HDAC3 inhib: human HDAC3 inhibition. AID 2718. recombinant HDAC3, fluorogenic peptide/trypsin coupled, fluorescence. O15379. 0.15% of 320,000 active. inhibition, % at 8.3 µM; in the data active = inhibition above about 26%, passing the limit was not always enough
Target sequence (O15379 whole entry, looked up): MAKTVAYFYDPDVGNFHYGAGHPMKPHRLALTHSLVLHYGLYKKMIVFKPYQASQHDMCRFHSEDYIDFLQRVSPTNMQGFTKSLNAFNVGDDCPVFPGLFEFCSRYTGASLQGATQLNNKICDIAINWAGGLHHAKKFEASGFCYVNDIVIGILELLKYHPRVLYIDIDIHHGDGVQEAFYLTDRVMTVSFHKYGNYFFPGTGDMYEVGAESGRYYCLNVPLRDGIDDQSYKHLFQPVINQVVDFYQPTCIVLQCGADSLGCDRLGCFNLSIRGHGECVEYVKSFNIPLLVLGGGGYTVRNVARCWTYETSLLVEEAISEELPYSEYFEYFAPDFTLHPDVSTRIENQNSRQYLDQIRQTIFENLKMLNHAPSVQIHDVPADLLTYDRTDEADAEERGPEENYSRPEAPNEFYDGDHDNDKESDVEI
PfM18AAP inh: PfM18AAP enzyme inhibition; recombinant PfM18AAP, H-Glu-NHMec fluorogenic cleavage; inhibition, % at 7.35 µM; 1.2% of 290,000 active; AID 1822;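 active = inhibition above the campaign mean inhibition over all tested compounds plus 3 SD, cut at about 28% in these data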;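 note: 0% = plate median of test compound wells and 100% = 2 mM ZnCl2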
SENP1 inh: blocks the human SENP1 SUMO protease catalytic domain; Q9P0U3; recombinant SENP1 catalytic domain, CyPet-SUMO1-YPet FRET cleavage; inhibition, % at 10 µM; 0.21% of 360,000 active; AID 624204;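 active = inhibition at least 30% at 10 µM, raw YFP signal under a set limit, fluorescence ratio 0.5 to 1.5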;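 note: 0% = enzyme with DMSO and 100% = no enzyme wells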
Target sequence (Q9P0U3 419-644 limits assumed): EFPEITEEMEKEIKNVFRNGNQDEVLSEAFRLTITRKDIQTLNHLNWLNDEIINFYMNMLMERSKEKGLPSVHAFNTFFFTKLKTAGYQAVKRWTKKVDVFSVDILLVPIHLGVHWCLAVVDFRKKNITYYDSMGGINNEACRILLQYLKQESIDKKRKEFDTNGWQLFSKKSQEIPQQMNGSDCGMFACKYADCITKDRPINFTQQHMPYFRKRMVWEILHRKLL
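Assay system: hSENP1 catalytic domain, recombinant. Amount: SENP1 enzyme, 20 pM final. Schedule: 50 min reaction, RT, dark. Technique: FRET, CFP and YFP emission. Control set: no-enzyme wells low, DMSO-plus-enzyme wells high control.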
An asterisk follows results filed as active; u = inconclusive; x = no result shown.

SMILES | CTSL1 counter | AHR act | FXN GAA850 act | HDAC3 inhib | PfM18AAP inh | SENP1 inh
COC(=O)C1=C(C)NC(=S)NC1c1ccc(-c2cccc(Cl)c2)o1 (stereo unspecified) | 2 | 9 | 0 | 29* | 13 | 0
O=c1c2[nH]c3ccccc3c2ncn1CCCn1ccnc1 | 1 | 66* | -1 | -2 | 1 | 1
Cc1ccsc1CNc1ncnc2ccc(-c3c(C)noc3C)cc12 | x | 56* | 1 | 1 | x | 0
Cc1cccc(C)c1NC(=O)C1(C)CSCC(=O)N1Cc1cccs1 (stereo unspecified) | x | x | x | x | x | -1
C(=N\Nc1nc2ccccc2s1)/c1cccs1 | 3 | 76* | 4 | 11 | 14 | 0
CCCCN1CC(=O)N2[C@H]3c4cc(Cl)ccc4OC[C@@H]3[C@H](c3ccccc3)[C@]2(C)C1=O | x | -4 | 3 | 3 | x | -2
CNC(=O)c1cc(C(=O)c2c(Cl)cccc2Cl)c[nH]1 | -4 | -1 | 2 | u | -10 | 0
CCCCCCN1CCN(C2CN(Cc3cn(Cc4ccc(C)cc4)nn3)S(=O)(=O)C2)CC1 (stereo unspecified) | x | x | x | x | x | -2
Cc1cccc(N=c2c([N+](=O)[O-])nn(-c3ccc(Cl)cc3)n2O)c1 | 2 | 62* | 0 | 6 | 2 | 1
c1ccc(CSc2ccc(-c3ccc4c(c3)OCO4)nn2)cc1 | 3 | 74* | 4 | 3 | -10 | 3
COc1ccc(-c2[nH]c(-c3ccc(C)cc3)nc2SCC(=O)Nc2nccs2)cc1 | -1 | 55* | -1 | -10 | 12 | 2
CCOC(=O)N1CCC(N2Cc3cccc(C(=O)NCc4ccccn4)c3C2=O)CC1 | 27* | 0 | 2 | 0 | -7 | 1
CCOCCCNc1ncnc2c1[nH]c1ccccc12 | -1 | 50* | 2 | 3 | -3 | 0
COc1ccccc1CNC(=O)Nc1nc(C(N)CCc2ccccc2)cs1 (stereo unspecified) | x | x | -3 | x | x | 0
O=[N+]([O-])c1ccc(O)c(Nc2ncnc3ccc(Br)cc23)c1 | 4 | 75* | -1 | 3 | 7 | 4
COCCOc1ccc(C(F)(F)F)cc1NC(=O)c1ccc(F)cc1 | 5 | 54* | 3 | -4 | 4 | -2
CC(=O)Nc1cc(C(C)(C)C)c(O)c(C(C)(C)C)c1 | 0 | -3 | 1 | -2 | 31* | 1
O=C(CN1CCCc2ccccc21)N/N=C/c1ccc(F)cc1F | -1 | 8 | 2 | 1 | -3 | 16
Nc1nc2c(s1)CCc1ccccc1-2 | 3 | 13 | 2 | -3 | -7 | -1
CC(C)NC(=O)N(C)C[C@H]1OCCCC[C@@H](C)Oc2ccc(N(C)C)cc2C(=O)N([C@H](C)CO)C[C@@H]1C | x | x | x | x | x | 2
COC(=O)/C=C1\OCc2cccc(C)c21 | x | x | x | x | x | 1
O=S1(=O)CC(N2CCN(CC3CC3)CC2)CN1CCc1ccccc1 (stereo unspecified) | x | x | x | x | x | -1
Nc1nc(=O)c2ccccc2s1 | x | x | 0 | x | x | 2
Cc1[nH]c2ccccc2c1/C=N/NC(=O)c1cccc([N+](=O)[O-])c1 | 2 | 48* | 0 | 1 | -6 | 5
CCOC(=O)c1ccc(NC(=O)c2ccc(NS(C)(=O)=O)cc2)cc1 | -2 | 0 | 0 | -8 | -6 | 0
SMILES | CTSL1 counter | AHR act | FXN GAA850 act | HDAC3 inhib | PfM18AAP inh | SENP1 inh
Cc1cccc(NC(=S)Nc2cccc3ccccc23)c1 | -1 | 63* | 2 | x | 15 | -18
Cc1nc2ccc(Cl)cc2nc(C)/c1=N\O | 0 | 58* | 3 | 8 | 0 | 6
O=C(Oc1cccc(-n2cnnn2)c1)c1ccco1 | -32 | 4 | 4 | 32* | -13 | 2
CCOC(=O)Cc1c(C)nc2c(-c3ccc(Cl)cc3)cnn2c1C | 3 | 65* | 5 | 1 | 1 | -4
CCC(C)Nc1nc(-c2ccc3c(c2)NC(=O)CO3)cs1 (stereo unspecified) | 1 | 63* | 0 | 14 | -2 | 5
C=C(C)C(=O)OC1(C(F)(F)F)Oc2cc(C)ccc2NC1=O (stereo unspecified) | -26 | -1 | 7 | 29* | -3 | 3
COc1ccc(S(=O)(=O)Nc2cc3c4c(oc3c3ccccc23)CCCC4=O)cc1 | 5 | 48* | -5 | 11 | 3 | 1
O=c1cc(N=Nc2ccc(Cl)cc2)[nH]c(=O)[nH]1 | -1 | -1 | 4 | -8 | 70* | 0
Cn1c(O)c(N=NC(=O)CNC(=O)c2ccccc2)c2ccccc21 | 7 | 3 | -1 | 3 | -2 | 1
COc1ccccc1-c1cc2nc(C)cc(C)n2n1 | -2 | 49* | -1 | -4 | -2 | 13
COc1ccc(C(CNC(=O)c2oc3ccc(Cl)cc3c2C)N2CCCCC2)cc1 (stereo unspecified) | 4 | -1 | 0 | 3 | 1 | 0
O=C(Nc1ccccn1)c1cc2ccccc2cc1O | 9 | 68* | 3 | 0 | -2 | -27
Cc1ccc(C)c(NC2=C(Cl)C(=O)OC2OC(=O)c2ccco2)c1 (stereo unspecified) | 10 | 1 | -1 | 2 | 0 | 1
Cc1ccc(N2C(=O)C(Cl)=C(N3CCOCC3)C2=O)cc1Cl | 38* | 2 | 1 | 1 | 4 | 14
O=C1c2c([N+](=O)[O-])cc([N+](=O)[O-])cc2S(=O)N1Cc1ccccc1 (stereo unspecified) | 6 | 2 | 1 | 9 | 52* | 2
CCCc1nc2ccc(C)cn2c1Cc1ccsc1 | x | x | x | x | x | -14
CC(C)=CCC/C(C)=C/CNC(=O)C[C@H]1C[C@H](C(=O)N(C(C)C)C(C)C)[C@@]2(C)c3[nH]c4cc(CCC(=O)N(C)C)ccc4c3CCN2C1=O | x | x | -4 | x | x | -4
O=C(COC(=O)c1cc(=O)[nH]c(=O)[nH]1)Nc1ccccc1F | x | 0 | 0 | 0 | x | 3
Cc1ccc2c(cnn2C(=O)CCCC(=O)NCc2ccc(F)cc2)c1 | 87* | 0 | -1 | 6 | 10 | -3
CC1(C)CC(=O)C=C(Nc2ccc(Cl)cc2)C1 | -6 | 2 | 0 | -8 | -5 | 0
C=CCn1c(C)nnc1SCC(=O)Nc1oc(C)c2c(C)n[nH]c(=O)c12 | 18* | 2 | 0 | 4 | x | -7
Fc1cccc(F)c1/C=N/NC(=S)Nc1cccnc1 | 3 | 43 | 2 | 0 | 9 | 3
CC/C(=N\NC(=O)c1cc(C2CC2)[nH]n1)c1ccccc1 | -1 | 26 | 3 | -2 | 8 | 2
O=c1[nH]c2ccccc2nc1/C=C/c1ccc(F)cc1 | 1 | 74* | 6 | 4 | -3 | -25
Cc1ccc(CN2CC(C(=O)N(Cc3nnc(-c4ccccc4Cl)o3)C3CC3)CC2=O)cc1 (stereo unspecified) | 0 | 3 | 0 | 3 | x | 0
Cc1ccc([C@H]2N[C@]3(CCCN(CC4CCCCC4)C3=O)[C@H]3C(=O)N(C)C(=O)[C@@H]23)cc1 | x | x | -2 | x | x | -1
CCOC(=O)CSc1n[nH]c(NC(=O)c2cccc(C)c2)n1 | -4 | 0 | -2 | 90* | 1 | 5
O=C1CSC(=S)N1N=Cc1ccccc1O | x | x | 2 | x | x | -16
CC(C)CCNC(=O)[C@H](CC(C)C)NC(=O)[C@H]1O[C@@H]1C(=O)O | 111* | 1 | x | -14 | -1 | x
